Hits are enriched below; roughly 2.3% of the tested compounds scored in any of these assays.
TRPC4 agonist: activators of mouse TRPC4 channel, primary screen, Fluo4 calcium, HEK293 TRPC4beta/mu-opioid cells; Fluo4 calcium fluorescence; active compounds read high; B-score at 10 µM; 310,000 compounds, 0.49% hits;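 active means B-score above 5 SD of library B-scores, and initial fluorescence ratio not above library mean plus 5 SD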;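 further: positive B-score marks a calcium rise read as TRPC4 activation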
Target sequence (Q9QUQ5 whole entry, looked up): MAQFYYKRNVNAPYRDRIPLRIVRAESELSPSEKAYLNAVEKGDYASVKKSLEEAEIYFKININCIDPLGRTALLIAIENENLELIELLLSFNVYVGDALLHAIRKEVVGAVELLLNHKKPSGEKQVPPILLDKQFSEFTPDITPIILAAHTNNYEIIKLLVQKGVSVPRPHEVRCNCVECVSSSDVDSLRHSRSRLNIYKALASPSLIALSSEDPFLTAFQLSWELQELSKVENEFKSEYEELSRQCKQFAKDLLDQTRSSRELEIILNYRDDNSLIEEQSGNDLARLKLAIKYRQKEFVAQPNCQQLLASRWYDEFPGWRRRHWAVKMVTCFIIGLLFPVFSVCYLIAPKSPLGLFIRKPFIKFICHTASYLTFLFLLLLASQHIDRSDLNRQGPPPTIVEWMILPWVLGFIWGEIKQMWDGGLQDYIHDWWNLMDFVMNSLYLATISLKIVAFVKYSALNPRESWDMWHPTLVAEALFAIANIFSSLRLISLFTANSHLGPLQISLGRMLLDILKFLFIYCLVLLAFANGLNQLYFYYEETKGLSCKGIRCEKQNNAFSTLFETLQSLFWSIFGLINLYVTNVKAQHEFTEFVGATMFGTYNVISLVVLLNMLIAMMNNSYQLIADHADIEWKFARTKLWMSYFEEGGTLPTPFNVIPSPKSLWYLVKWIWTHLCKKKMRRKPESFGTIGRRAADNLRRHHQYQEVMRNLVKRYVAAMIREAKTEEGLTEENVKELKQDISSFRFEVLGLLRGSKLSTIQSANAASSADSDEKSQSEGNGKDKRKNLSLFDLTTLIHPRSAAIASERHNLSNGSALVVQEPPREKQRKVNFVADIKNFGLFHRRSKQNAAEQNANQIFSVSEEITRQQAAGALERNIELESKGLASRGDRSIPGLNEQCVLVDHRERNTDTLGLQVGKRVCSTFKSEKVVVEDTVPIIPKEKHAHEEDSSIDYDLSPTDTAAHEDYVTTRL
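Test system: HEK293 cells stably co-expressing mouse TRPC4beta and mu-opioid receptor | Schedule: Fluo4 dye loading 45 min at room temperature, 110 s recording | Measured by: Kinetic Fluo4 calcium fluorescence, 5 s baseline at 1 Hz | Evaluation: B score of integrated ratio | Controls: Buffer (low) and maximal DAMGO (high)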
TRPC4 potent: positive allosteric modulators of TRPC4, primary screen, cell-based, mouse TRPC4beta, HEK293 mu-opioid, Fluo-4 calcium; Short transient receptor potential channel 4 (Mus musculus), Q9QUQ5; DAMGO EC20, Fluo-4 Ca2+ flux; active compounds read high; B-score at 10 µM; 310,000 compounds, 0.42% hits;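 active means B-score of calcium response area above 5 SD of library B-scores, with initial fluorescence ratio within 5 SD of library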;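 further: B-score of integrated fluorescence ratio over time as area under calcium response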
TRPC4 inh: inhibitors of mouse TRPC4 channel, primary screen, Fluo4 calcium, HEK293 TRPC4beta/mu-opioid cells; 300,000 compounds, 0.39% hits; B-score at 10 µM; DAMGO-evoked Fluo4 calcium flux; active compounds read low; AID 2247, 2010; Short transient receptor potential channel 4 (Mus musculus), Q9QUQ5;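 active means B-score over 3 SD under the library average, no early fluorescence shift, positive overall ratio signal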
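Assay system: Stable TRPC4beta/mu-opioid receptor HEK293 cells | Reagent: DAMGO in two steps, submaximal then maximal | Compound dosing: Single concentration per test compound | Signal: Fluo4 Ca2+ flux fluorescence | Evaluation: Per-well B score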
TRPC6 activator: mouse TRPC6 channel activators, primary screen, cell-based, HEK293, membrane potential dye; Short transient receptor potential channel 6 (Mus musculus), Q61143; 310,000 compounds, 0.13% hits; AID 2550, 2010; HEK293-TRPC6 membrane potential dye fluorescence; active compounds read high; B-score at 10 µM;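 active means B-score of the integrated fluorescence ratio above library mean plus 3 SD, and starting fluorescence ratio within library mean plus 5 SD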;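 further: higher score means more depolarization so channel activation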
TRPC6 inhibitor: mouse TRPC6 channel inhibitors, primary screen, cell-based, HEK293, membrane potential dye | Short transient receptor potential channel 6 (Mus musculus), Q61143 | ACh-evoked depolarization; active compounds read low | B-score at 10 µM | 310,000 compounds, 1.1% hits;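 active means B-score under library mean minus 3 SD, initial fluorescence not abnormally high, positive integrated signal ratio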;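 further: B-score derived from integrated fluorescence ratio over the kinetic read; more negative B-score means stronger inhibition of depolarization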
TRPC4 sel inh 2: second selectivity test of TRPC6 inhibitors: effect on mouse TRPC4; shares compounds with TRPC6 inhibitor; HEK293 TRPC4/MOR, membrane potential dye fluorescence; channel activated by saturating DAMGO dose; inhibition, % at 10 µM; 920 compounds, 42% hits; AID 2776;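 active means compounds whose fluorescence signal differed from control wells by over 3 SD, either direction, in both duplicate plates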
TRPC4 spec: mouse TRPC4 modulation by TRPC6 hits, confirmation, selectivity assay for TRPC6 inhibitor project, cell-based, HEK293 TRPC4/mu-opioid, membrane potential dye | shares compounds with TRPC6 inhibitor | membrane potential fluorescence | activity change, negative = inhibition, % at 10 µM | 920 compounds, 61% hits | AID 2777, 2010;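 active means rise or fall in signal beyond 3 SD of buffer-only wells in both replicate plates, either sign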;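 further: integrated kinetic ratio of fluorescence range over baseline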
HEK293 MPD ctr 2-1: nonspecific membrane potential effects, parental HEK293, confirmation, counter-screen for TRPC6 inhibitor project, cell-based, second counter screen | shares compounds with TRPC6 inhibitor | parental HEK293 membrane potential dye fluorescence; maximal acetylcholine challenge after compound addition | signal change vs control, % at 10 µM | 920 compounds, 31% hits | AID 2779, 2010;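 active means membrane potential signal moving either way by over 3 SD of the maximum-effect control, in both duplicate plates, meaning non-specific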
HEK293 MPD ctr-1: membrane potential modulation in parental HEK293, confirmation, counter-screen for TRPC6 inhibitor project, cell-based; 920 compounds, 60% hits; membrane potential signal change, % at 10 µM; parental HEK293 membrane potential dye fluorescence; shares compounds with TRPC6 inhibitor;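 active means membrane potential signal shifting up or down by more than 3 SD of buffer-only wells, on both duplicate plates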
HEK293 MPD ctr-2: parental HEK293 membrane potential modulation, confirmation, counter-screen for TRPC6 modulator project, cell-based. AID 488924, 2010. shares compounds with TRPC6 inhibitor. membrane potential signal change, % at 10 µM. membrane potential dye fluorescence. 2,400 compounds, 51% hits;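 active means membrane potential signal moves up or down beyond 5 SD from buffer-only wells, on both duplicate plates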
HEK293 MPD ctr 2-2: parental HEK293 nonspecific activity of TRPC6 modulators, second screen. shares compounds with TRPC6 inhibitor. membrane potential dye fluorescence; after compound, maximal acetylcholine stimulation. inhibition, % at 10 µM. 2,400 compounds, 14% hits;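 active means membrane potential signal drops by more than 5 SD from the mean control signal, in both duplicate plates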;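 further: plate controls were acetylcholine ECmax control wells for no effect and buffer only wells for full effect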
TRPC4 ctr mod: TRPC4 modulation by TRPC6 hit compounds, confirmation, selectivity assay for TRPC6 modulator project, cell-based, HEK293 TRPC4/mu-opioid, membrane potential dye, mouse; shares compounds with TRPC6 inhibitor; membrane potential fluorescence; percent change from control (negative = decrease, positive = increase), % at 10 µM; 2,400 compounds, 69% hits;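 active means membrane potential signal moved up or down beyond 5 SD of buffer control wells, in both duplicate plates, actives on both sides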;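 further: plate controls were assay buffer wells for no effect and DAMGO maximal-effect wells for full effect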
TRPC4/MOR inh 2: second check of whether TRPC6 modulators also affect mouse TRPC4 | shares compounds with TRPC6 inhibitor | HEK293 TRPC4/mu-opioid, membrane potential dye fluorescence; stimulated with maximal-effect DAMGO | inhibition, % at 10 µM | 2,400 compounds, 55% hits | AID 488928;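 active means drop in membrane potential signal beyond 5 SD of the control wells in both duplicate plates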;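 further: TRPC4 counter screen for TRPC6 hits run under conditions tuned for TRPC6 not TRPC4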
TRPC6 inh conf: mouse TRPC6 channel inhibitors, confirmation, HEK293 cells, membrane potential dye, duplicate; 3,300 compounds, 43% hits; inhibition, % at 10 µM; ACh-evoked depolarization; shares compounds with TRPC6 inhibitor;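 active means fluorescence ratio falls more than 5 SD below the full-stimulation control mean, in both duplicate runs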;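 further: integrated fluorescence ratio of peak minus minimum over baseline after agonist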
TRPC6 act conf: mouse TRPC6 channel activators, confirmation, HEK293 cells, membrane potential dye, duplicate; shares compounds with TRPC6 inhibitor; HEK293-TRPC6 membrane potential dye fluorescence, FDSS; activation, % at 10 µM; 2,800 compounds, 11% hits; AID 488961, 2010;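 active means ratio signal rise beyond 5 SD above unstimulated control wells' mean, seen in both duplicate runs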;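 further: plate controls were buffer EC0 wells for no effect and acetylcholine ECmax response for full effect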
* marks the source's active call; other numbers are inactive results; i = inactive; x = not tested or not shown.

SMILES	TRPC4 agonist	TRPC4 potent	TRPC4 inh	TRPC6 activator	TRPC6 inhibitor	HEK293 MPD ctr-2	HEK293 MPD ctr 2-2	TRPC4 ctr mod	TRPC4/MOR inh 2	TRPC6 inh conf	TRPC6 act conf	others
Cc1ccccc1NC(=O)CSc1nc2ccccc2c(=O)n1CC1CCCO1 (stereo unspecified)	i	i	i	i	i	x	x	x	x	x	x
CCC(C)(C)n1nnnc1C(c1cc2cc3c(cc2[nH]c1=O)OCO3)N1CCCCC1 (stereo unspecified)	i	i	i	i	-5.9*	i	i	i	i	i	x
Cc1cccc(N2CCN(C(=O)C3COc4ccccc4O3)CC2)c1C (stereo unspecified)	i	i	i	i	-5.1*	i	i	i	i	42%*	x
Cc1ccc(NC(=S)NCCN(C2CCCCC2)C2CCCC2)cc1C	i	i	i	i	-5.2*	110%*	i	16%*	66%*	i	x
O=C1CCC(C(=O)OCC(=O)N2N=C3/C(=C/c4ccccc4)CCCC3C2c2ccccc2)N1 (stereo unspecified)	i	i	i	i	i	x	x	x	x	x	x
